Source: the EternaBench riboswitch data

Test system: MS2 coat protein
Assay: apparent Kd, MS2 coat protein; higher = weaker binding; RNA-MaP array; FMN 200 µM where present
Procedure, shortened: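 The apparent Kd is reported as the median of filtered per-cluster binding-curve fits. To get these curves, designs transcribed by stalled E. coli RNA polymerase on Illumina sequencing-chip clusters were titrated with SNAP-549-labelled MS2 coat protein from 0.7 or 1.5 nM, doubling to 3 µM. Titrations were run without and then with constant ligand in 100 mM Tris-HCl pH 7.5, 80 mM KCl, 4 mM MgCl2, BSA, DTT, yeast tRNA and Tween-20, and green signal was normalised to red-channel RNA signal and control-cluster median Fmax.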

[1] = designed as: ON switch for flavin mononucleotide, no ligand
[2] = ligand present: flavin mononucleotide, designed as: ON switch for flavin mononucleotide
[3] = designed as: OFF switch for flavin mononucleotide, no ligand
[4] = ligand present: flavin mononucleotide, designed as: OFF switch for flavin mononucleotide

Row | Sequence | apparent Kd [1] [nM] | apparent Kd [2] [nM] | apparent Kd [3] [nM] | apparent Kd [4] [nM]
1 | UGGUACUAGGGAGGAUAUGGGAAGAUACAUGAGGAUCACCCAUGUUUAAGAAAGCCGAGAGGCAACUAGAAGGCCCUAGUACCU | 278 | 13.8 | – | –
2 | AUUUUCCUGGCAGGAUAUCUUACACAUGAGGAUCACCCAUGUACAAAAGUGGGAGAAGGGUCGUGGAGGUGUAUAGUCGAAUAG | 79.2 | 36.1 | – | –
3 | GUCAGCUCGUGAGGAUAUACAACACUGCUUCGGCAGUGUAUUAUGAUCACAUGAGGAUCACCCAUGUAGAAGGCACGAGCUGAU | – | – | 29.3 | 230
4 | GGGUACAUCGGAGGAUAUCAUGUACAUACAUGAGGAUCACCCAUGUCGAUGGAGACAUCGGAGAUUGAGAAGGCCGAUGUACCG | 230 | 9.27 | – | –
5 | AGAUUUCAUGAGGAUAUCGUAUUAGAUUUAUUGCGAGAAGGCAUGACAUGAGGAUCACCCAUGUAGUGUUGGUU | – | – | 49.3 | 96.6
6 | UAGCUCGUGUGAGGAUAUGCCGCCGUUUCGGCUGCAGAAGGUGCUACGUUACAUGAGGAUCACCCAUGUCUCUGUUGUUUCGUC | 32.5 | 30.5 | – | –
7 | CCAGCAAAUGUAAGGAUAUGCUGGUCCUUGGAUCAGCAGAAGGUACAUGAGGAUCACCCAUGUCGUGGAGCUGG | – | – | 29.4 | 160
8 | AAACCUAUAGGAUAUACAUGAGGAUCACCCAUGUUGCGAUUUUUUAGGUAACAGAUCCGUAGAAGGGUAGGGCA | – | – | 29.7 | 46.9
9 | AAGUCGUGAGGAUAUACAUGGAUAUACAUUUAUGUAGAACUACAUGAGGAUCACCCAUGUAGAAGGCACGAAUA | – | – | 56.2 | 147
10 | GUAGCUAUCGGAGGAUAUUCAUAGCCGAAAGGCACAUGAGGAUCACCCAUGUGCGGAAACGCUUGGGAGAAGGCCGAUAGCUAC | 25 | 15.1 | – | –
11 | GAUAGGACAGAGAAGGUACGUGCUAGAGAUACUAGCAAAAUUUCCUCACAUGAGGAUCACCCAUGUAAGGAUAUCUGUCCUAUC | – | – | 4.44 | 4.8
12 | GCGGAACAUGAGGAUCACCCAUGUGGAGGGUGUAAAGGAUAUUAUAGAGAGAAGGUAGGGUAAGAAGGUUGCUGGG | 843 | 763 | – | –
13 | GUAGCUAUCGGAGGAUAUUCAUUAUACAUGAGGAUCACCCAUGUUAAAGUGGGAGAAGGCCGAUAGCUACAAGAGCGAAAGCUC | 35.8 | 8.13 | – | –
14 | GAAGACAUAGUUCAGGAUAUAGGAAUAGUCACAUGAGGAUCACCCAUGUGCAUUUAUAUGCGCACUUAGAAGGGAGGUAGUUAUC | 36.3 | 41 | – | –
15 | UGAGCCUCGUGAGGAUAUACAUGAGGAUCACCCAUGUAAAUGAAAGAUACGUCGAAACGACGAAUGUAGAAGGCACGAGGCUCA | – | – | 18.4 | 61.3
16 | AGCUACGUUUCGUAGCAGUGUCAUCGAGAAGGCCCUGACAUGAGGAUCACCCAUGUUGUUACAUGGGAGGAUAUCGAUGAUACA | 12.6 | 4.9 | – | –
17 | UCUCGACAUGAGGAUCACCCAUGUCAGGAUAUUGUGUUUGAGGUUUUUUACCUUUUGACAAGAAGGGAUGUGUG | – | – | – | 30.4
18 | GUCGGAAACGACAAAAGUAUGGAUCCAGAAGGCAUGAACAUGAGGAUCACCCAUGUCUAAAGAUAUGAGGAUAUGGAUCCAUAC | 6.66 | 4.44 | – | –
19 | GGUACGUCCACAGGAUAUGCGAAACAAGAAACCGCAGAAGGGUGAGGCGUCAGGACCCUGGACAUGAGGAUCACCCAUGUGCGU | 113 | 15.4 | – | –
20 | CAGGUAUAAGGAUAUACAUAGAUACAGACACAUGUUCAAGUACAUGAGGAUCACCCAUGUAGAAGGUAUAUAUG | – | – | 28.8 | 25.6
21 | UUCCUCGUUGUGAGGAUAUCGUCCGGGUUUUGUUACGAGAAGGCACAUGAGGAUCACCCAUGUUACUUGAUGUU | – | – | 19 | 64

Row | Sequence | apparent Kd [1] [nM] | apparent Kd [2] [nM] | apparent Kd [3] [nM] | apparent Kd [4] [nM]
22 | UGAUCGAGAGAUCUUAGAUUCUGGUAGGAUAUACAUUAUAGAAGAUAUACAUGAGGAUCACCCAUGUAGAAGGACUAGAGUCUA | – | – | 6.73 | 9.72
23 | GCCAUCGCAUGAGGAUAUGCUCCCGUUUCGGGAGCAGAAGGCAUGUCAUAAGACAUGAGGAUCACCCAUGUGGUUAAGAUGGCA | 335 | 12.4 | – | –
24 | GCGCACUAAGUGAGGAUAUCGAUUUCUUUAAGGAUCGAGAAGGCACAUGAGGAUCACCCAUGUUUGACGUGCGC | – | – | 16.9 | 14.5
25 | GACGCUGACCGAGGAUAUACAAUAAAACAACAAACACCUCGUGUCAGAACAUGAGGAUCACCCAUGUAGAAGGCGGCAGGUCUA | – | – | 48.6 | 127
26 | GUGUACAGAGGAUAUACACGAAUCUAGCGAAGCUAGGUUUGACAUGAGGAUCACCCAUGUAGAAGGCUGUACAC | – | – | 16.1 | 24.2
27 | AGUGCGUAUGUGAGGAUAUGCUGGUCCUUGGAUCAGCAGAAGGCACAUGAGGAUCACCCAUGUGGUGUCGUACU | – | – | 253 | 27.2
28 | UGGUACAUGGGAGGAUAUCAUGUUCUUACAUGAGGAUCACCCAUGUCGAUGGAGACAUCGGAGAUUGAGAAGGCCCAUGUACCU | 1070 | 54.2 | – | –
29 | GCGUUGUCAGGAUAUUAUCCGUGGACAAUAGUCAGACACGGUAAGAAGGGACAUGAGGAUCACCCAUGUCCUCA | – | – | 17.6 | 27.1
30 | UUAUUGUGAGGAUAUCCAAUAUAUGACAUGAGGAUCACCCAUGUUUCCACUCGUACCUCCGGAGAAGGCACUUAUU | – | – | 32.7 | 29.4
31 | UUGGACGUCGUAGGAUAUGUAGGAUAUUCCUACAUGAGGAUCACCCAUGUUGACAUGGAAGAAGGACAGAAUGACGAUGUCCAU | 374 | 5.51 | – | –
32 | GGAUAGGACAGAGGAUAUACAUGCUAGAGAUACUAGCAAAAUUUCCUCACAUGAGGAUCACCCAUGUAGAAGGCUGUCCUAUCG | – | – | 28.5 | 673
33 | GGUAUCUCCAGUGAGGAUAUGCGGCGUAGAACAUGAGGAUCACCCAUGUCCUUCGAAUGGGUUACGCAGAAGGCACUACGGUACC | 36.6 | 16.6 | – | –
34 | GUCAGCUCGUGAGGAUAUACAACACUGCUUCGGCAGUGUAUUAAGAUCACAUGAGGAUCACCCAUGUAGAAGGCACGGGCUGAU | – | – | 14 | 323
35 | CCGGGACAUGAGGAUCACCCAUGUUUCGUUUAUAGUAAAGCACAGGAUAUGAUGAAACAGGUUUCUCAGAAGGGUGUUCCGAAA | 63.2 | 67.8 | – | –
36 | UUCAUCAGUGAAGGAUAUCUAUGUCCAACAUGAGGAUCACCCAUGUUGAGGAUUACCUAUGUGUAGGAGAAGGUCAAUAUAACU | 6.79 | 6.1 | – | –
37 | UGAGCAUGAGGAUAUACUUGGCGACCGUGAGGUCGAGGUUUACAUGAGGAUCACCCAUGUAGAAGGCAUGUUCU | – | – | 18.7 | 52.6
38 | AAUAGCUGAGGAUAUACAUGAGGAUCACCCAUGUAUUAGUAGGCUGGGAAUAAAUCGUGUAGAAGGCAGGAUGA | – | – | 16 | 27.2
39 | GUGCACAUUCGAGGAUAUCGGAGAGAGAUCCUUCGAGAAGGCGAUUCAUGCUGUGUUAUUCUGGACAUGAGGAUCACCCAUGUG | 326 | 172 | – | –
40 | UACUUGUCAGGAUAUCUUACAUUUGCAUUAUAGCAACUCUUGGAGAAGGGACAUGAGGAUCACCCAUGUUUGGU | – | – | 70.8 | 317
41 | UCAUUUCUGUUAGGAUAUUAAAACAUGACGAUACAUGAGGAUCACCCAUGUUAAGAAGGAACAAAUACAUAUAAUGCAAUGUUC | – | – | 12.5 | 10.7
42 | CCGGAAACGGGUAGCUGACAUGAGGAUCACCCAUGUGUUACACAGGAUAUGGAUCCUAAUUGGAUCCAGAAGGGUGUCAGCUAC | 220 | 36.5 | – | –
